Activity calls are given as the source filed them. The calls are words filed in the database; no cut-off is given here.
Experiments:
[1] = target: T1, Eukaryotic elongation factor 2 kinase (Homo sapiens) (UniProt O00418); test: Inhibition of EF2K (unknown origin) at 1 uM incubated for 30 mins in presence of [gamma-33P]ATP by multidrop micro reagent based assay relative to control
T1 sequence (whole entry): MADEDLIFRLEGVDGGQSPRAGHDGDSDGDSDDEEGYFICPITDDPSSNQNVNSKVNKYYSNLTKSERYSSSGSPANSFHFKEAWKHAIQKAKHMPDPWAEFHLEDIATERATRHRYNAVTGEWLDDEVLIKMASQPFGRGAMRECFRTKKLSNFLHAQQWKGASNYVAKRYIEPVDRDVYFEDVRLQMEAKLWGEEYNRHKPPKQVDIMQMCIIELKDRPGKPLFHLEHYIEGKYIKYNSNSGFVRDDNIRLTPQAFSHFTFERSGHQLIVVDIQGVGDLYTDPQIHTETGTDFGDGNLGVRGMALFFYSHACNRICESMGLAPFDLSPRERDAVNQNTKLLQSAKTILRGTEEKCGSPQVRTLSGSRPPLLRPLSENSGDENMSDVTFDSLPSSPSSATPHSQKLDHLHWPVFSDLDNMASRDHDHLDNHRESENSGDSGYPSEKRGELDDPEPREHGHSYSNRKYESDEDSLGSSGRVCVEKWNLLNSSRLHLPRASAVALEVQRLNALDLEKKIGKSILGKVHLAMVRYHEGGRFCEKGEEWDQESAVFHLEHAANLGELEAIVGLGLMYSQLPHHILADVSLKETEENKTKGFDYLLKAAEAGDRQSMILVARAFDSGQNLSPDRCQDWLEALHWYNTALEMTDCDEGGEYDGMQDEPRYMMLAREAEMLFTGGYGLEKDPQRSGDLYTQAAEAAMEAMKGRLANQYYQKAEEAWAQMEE

[2] = target: Leucine-rich repeat serine/threonine-protein kinase 2 (Homo sapiens, UniProt Q5S007); test: Inhibition of LRRK2 in human Flp-In-T-REx-293 cells assessed as inhibition of ERM phosphorylation at 10 uM incubated for 1 hr in presence of LRRKtide by immunoblot analysis; assay type: cell-based
In short: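 Flp-in T-REx cells carrying GFP-tagged G14V-Rho were left uninduced or induced with 1 μg/ml doxycycline. At 7 h, compound at 10 μM was added for 1 h. Cells were lysed in SDS lysis buffer, run on 4–12% gels and immunoblotted with pan-phospho-ERM antibody (1 μg/ml in milk/TBST containing 10 μg/ml LRRKtide).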

[3] = target: T2, Interleukin-1 receptor-associated kinase 4 (Homo sapiens) (UniProt Q9NWZ3); test: Activity of IRAK4 (unknown origin) at 1 uM incubated for 30 mins in presence of [gamma-33P]ATP by multidrop micro reagent based assay relative to control
T2 sequence (whole entry): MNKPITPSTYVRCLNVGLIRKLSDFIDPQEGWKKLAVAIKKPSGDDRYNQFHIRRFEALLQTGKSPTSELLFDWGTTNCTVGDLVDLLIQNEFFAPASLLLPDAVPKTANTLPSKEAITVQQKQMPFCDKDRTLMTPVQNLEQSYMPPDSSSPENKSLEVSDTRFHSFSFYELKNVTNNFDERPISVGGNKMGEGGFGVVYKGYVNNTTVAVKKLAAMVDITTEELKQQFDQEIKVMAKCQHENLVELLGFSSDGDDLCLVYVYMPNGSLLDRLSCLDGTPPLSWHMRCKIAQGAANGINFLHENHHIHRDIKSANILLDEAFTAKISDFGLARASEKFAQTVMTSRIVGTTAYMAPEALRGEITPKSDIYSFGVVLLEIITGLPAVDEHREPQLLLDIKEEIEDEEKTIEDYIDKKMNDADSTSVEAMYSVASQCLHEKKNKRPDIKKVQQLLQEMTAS

[4] = target: Dual specificity mitogen-activated protein kinase kinase 1 (Homo sapiens) (UniProt Q02750); test: Inhibition of MKK1 (unknown origin) at 1 uM incubated for 30 mins in presence of [gamma-33P]ATP by multidrop micro reagent based assay relative to control; values are per cent of control
[5] = target: Ribosomal protein S6 kinase alpha-3 (Homo sapiens) (UniProt P51812); test: Inhibition of RSK2 (unknown origin) at 1 uM incubated for 30 mins in presence of [gamma-33P]ATP by multidrop micro reagent based assay relative to control; values are per cent of control
[6] = target: Ribosomal protein S6 kinase beta-1 (Homo sapiens) (UniProt P23443); test: Inhibition of S6K1 (unknown origin) at 1 uM incubated for 30 mins in presence of [gamma-33P]ATP by multidrop micro reagent based assay relative to control; values are per cent of control
[7] = target: Serine/threonine-protein kinase Chk2 (Homo sapiens) (UniProt O96017); test: Inhibition of CHK2 (unknown origin) at 1 uM incubated for 30 mins in presence of [gamma-33P]ATP by multidrop micro reagent based assay relative to control; values are per cent of control
[8] = target: Maternal embryonic leucine zipper kinase (Homo sapiens) (UniProt Q14680); test: Inhibition of MELK (unknown origin) at 1 uM incubated for 30 mins in presence of [gamma-33P]ATP by multidrop micro reagent based assay relative to control; values are per cent of control
[9] = target: Rho-associated protein kinase 2 (Homo sapiens, UniProt O75116); test: Inhibition of ROCK2 (unknown origin) at 1 uM incubated for 30 mins in presence of [gamma-33P]ATP by multidrop micro reagent based assay relative to control; values are per cent of control
[10] = target: Mitogen-activated protein kinase 14 (Homo sapiens) (UniProt Q16539); test: Inhibition of p38alpha MAPK (unknown origin) at 1 uM incubated for 30 mins in presence of [gamma-33P]ATP by multidrop micro reagent based assay relative to control; values are per cent of control
Mitogen-activated protein kinase 14 (Homo sapiens), sequence (Q16539 whole entry): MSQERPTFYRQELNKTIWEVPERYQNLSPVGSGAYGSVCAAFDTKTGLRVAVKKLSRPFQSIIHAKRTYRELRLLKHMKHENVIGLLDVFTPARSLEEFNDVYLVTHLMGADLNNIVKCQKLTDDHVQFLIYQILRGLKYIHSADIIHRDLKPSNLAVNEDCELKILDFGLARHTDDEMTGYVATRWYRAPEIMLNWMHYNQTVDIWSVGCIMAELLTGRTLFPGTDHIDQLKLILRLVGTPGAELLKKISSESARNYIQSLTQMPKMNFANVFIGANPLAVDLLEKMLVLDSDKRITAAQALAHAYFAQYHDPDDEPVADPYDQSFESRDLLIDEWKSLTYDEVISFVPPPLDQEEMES

Ribosomal protein S6 kinase beta-1 (Homo sapiens), sequence (P23443 whole entry, looked up): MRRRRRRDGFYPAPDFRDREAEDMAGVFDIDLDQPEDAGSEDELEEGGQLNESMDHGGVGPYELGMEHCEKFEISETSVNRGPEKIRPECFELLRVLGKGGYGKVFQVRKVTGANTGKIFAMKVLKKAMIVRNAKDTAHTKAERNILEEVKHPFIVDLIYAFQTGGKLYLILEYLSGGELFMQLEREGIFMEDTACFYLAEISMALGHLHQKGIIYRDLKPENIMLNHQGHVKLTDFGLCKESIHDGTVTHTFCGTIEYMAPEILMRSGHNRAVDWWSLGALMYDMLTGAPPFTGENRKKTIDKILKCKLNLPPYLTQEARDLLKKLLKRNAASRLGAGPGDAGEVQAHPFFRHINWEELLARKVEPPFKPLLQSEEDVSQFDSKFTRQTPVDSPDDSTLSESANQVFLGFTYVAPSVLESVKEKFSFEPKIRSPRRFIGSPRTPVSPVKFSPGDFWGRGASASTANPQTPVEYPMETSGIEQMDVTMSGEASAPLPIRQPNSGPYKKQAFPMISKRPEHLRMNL
Leucine-rich repeat serine/threonine-protein kinase 2, sequence (Q5S007 whole entry): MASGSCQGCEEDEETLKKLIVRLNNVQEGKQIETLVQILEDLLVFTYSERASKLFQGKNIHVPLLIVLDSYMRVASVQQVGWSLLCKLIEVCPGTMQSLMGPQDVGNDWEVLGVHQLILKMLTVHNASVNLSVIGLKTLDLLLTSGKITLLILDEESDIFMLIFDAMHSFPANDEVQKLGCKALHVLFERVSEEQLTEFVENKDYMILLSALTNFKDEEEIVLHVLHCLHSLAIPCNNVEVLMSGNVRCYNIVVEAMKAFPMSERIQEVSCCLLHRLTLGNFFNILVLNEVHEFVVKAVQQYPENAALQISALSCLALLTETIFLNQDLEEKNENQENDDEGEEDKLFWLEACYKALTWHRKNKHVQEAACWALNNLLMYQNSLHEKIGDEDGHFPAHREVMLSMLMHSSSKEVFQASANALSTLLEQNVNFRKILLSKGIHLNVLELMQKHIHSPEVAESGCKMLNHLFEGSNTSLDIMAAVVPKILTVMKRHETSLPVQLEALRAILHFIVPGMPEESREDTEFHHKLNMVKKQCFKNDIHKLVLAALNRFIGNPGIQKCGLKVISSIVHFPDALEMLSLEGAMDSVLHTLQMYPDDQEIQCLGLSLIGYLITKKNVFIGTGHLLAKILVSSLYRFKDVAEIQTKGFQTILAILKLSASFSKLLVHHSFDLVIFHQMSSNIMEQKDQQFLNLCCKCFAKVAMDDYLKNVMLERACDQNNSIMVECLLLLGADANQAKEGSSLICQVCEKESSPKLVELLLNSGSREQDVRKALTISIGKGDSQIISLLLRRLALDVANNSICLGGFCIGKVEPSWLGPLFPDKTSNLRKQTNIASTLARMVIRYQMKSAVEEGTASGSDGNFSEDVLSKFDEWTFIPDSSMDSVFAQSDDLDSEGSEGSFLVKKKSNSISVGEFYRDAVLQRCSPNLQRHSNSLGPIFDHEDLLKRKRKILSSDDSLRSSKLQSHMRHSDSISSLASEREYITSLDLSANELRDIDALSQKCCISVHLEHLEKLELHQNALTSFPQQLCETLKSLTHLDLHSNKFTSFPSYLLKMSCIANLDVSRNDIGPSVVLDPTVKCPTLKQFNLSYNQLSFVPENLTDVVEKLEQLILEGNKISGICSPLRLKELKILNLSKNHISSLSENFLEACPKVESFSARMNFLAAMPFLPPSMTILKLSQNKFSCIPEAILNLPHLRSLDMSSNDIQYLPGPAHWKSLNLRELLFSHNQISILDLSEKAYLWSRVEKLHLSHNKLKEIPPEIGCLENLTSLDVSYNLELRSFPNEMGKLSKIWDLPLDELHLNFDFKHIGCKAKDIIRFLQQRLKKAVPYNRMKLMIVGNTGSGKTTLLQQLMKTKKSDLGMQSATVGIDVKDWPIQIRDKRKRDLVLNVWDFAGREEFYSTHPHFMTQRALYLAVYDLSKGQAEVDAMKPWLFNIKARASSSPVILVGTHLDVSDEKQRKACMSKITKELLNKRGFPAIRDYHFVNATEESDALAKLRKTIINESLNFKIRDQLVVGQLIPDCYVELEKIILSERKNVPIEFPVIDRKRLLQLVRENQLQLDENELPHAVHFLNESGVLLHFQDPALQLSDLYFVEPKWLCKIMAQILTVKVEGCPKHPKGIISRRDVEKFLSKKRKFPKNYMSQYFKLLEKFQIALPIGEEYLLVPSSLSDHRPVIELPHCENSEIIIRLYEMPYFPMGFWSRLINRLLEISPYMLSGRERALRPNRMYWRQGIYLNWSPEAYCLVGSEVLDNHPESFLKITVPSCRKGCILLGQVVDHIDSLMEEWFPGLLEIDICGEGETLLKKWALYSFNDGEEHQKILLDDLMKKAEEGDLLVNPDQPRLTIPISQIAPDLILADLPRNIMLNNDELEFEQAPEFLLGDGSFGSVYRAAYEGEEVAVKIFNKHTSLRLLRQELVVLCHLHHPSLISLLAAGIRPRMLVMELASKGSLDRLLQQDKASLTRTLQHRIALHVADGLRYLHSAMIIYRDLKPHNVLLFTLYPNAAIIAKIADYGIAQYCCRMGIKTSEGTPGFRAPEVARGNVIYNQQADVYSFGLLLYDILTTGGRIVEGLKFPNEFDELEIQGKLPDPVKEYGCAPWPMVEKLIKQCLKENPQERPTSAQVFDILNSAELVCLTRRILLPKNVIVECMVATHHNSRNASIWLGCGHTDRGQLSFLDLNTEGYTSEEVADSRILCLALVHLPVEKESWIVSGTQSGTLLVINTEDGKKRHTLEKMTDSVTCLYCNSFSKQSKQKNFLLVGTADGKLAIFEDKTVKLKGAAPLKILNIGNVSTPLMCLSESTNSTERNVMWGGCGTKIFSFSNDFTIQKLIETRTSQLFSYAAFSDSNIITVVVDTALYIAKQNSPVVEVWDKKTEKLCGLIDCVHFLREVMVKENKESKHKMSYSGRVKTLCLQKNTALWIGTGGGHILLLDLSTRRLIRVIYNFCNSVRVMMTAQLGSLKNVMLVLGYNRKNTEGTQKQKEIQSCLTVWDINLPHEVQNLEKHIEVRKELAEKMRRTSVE
Ribosomal protein S6 kinase alpha-3 (Homo sapiens), sequence (P51812 whole entry): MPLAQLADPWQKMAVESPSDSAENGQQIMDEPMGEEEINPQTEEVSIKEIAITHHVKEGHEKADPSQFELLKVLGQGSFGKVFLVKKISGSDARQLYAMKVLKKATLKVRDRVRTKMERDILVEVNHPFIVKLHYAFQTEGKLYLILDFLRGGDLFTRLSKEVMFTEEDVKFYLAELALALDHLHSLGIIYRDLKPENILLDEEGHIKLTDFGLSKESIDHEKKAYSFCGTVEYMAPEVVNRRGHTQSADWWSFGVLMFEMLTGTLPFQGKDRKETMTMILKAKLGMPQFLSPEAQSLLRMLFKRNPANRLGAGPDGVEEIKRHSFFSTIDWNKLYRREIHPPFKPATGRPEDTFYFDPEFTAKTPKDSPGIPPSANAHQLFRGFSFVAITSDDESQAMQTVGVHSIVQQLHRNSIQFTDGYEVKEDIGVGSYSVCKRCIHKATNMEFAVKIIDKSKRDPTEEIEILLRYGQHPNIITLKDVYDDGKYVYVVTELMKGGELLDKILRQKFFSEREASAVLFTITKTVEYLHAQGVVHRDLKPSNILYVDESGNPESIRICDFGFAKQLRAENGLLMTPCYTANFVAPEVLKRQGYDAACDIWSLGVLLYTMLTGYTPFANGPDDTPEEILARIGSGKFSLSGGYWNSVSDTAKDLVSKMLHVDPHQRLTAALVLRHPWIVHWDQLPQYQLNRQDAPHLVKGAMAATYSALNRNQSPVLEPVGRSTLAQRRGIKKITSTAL
Maternal embryonic leucine zipper kinase (Homo sapiens), sequence (Q14680 whole entry, looked up): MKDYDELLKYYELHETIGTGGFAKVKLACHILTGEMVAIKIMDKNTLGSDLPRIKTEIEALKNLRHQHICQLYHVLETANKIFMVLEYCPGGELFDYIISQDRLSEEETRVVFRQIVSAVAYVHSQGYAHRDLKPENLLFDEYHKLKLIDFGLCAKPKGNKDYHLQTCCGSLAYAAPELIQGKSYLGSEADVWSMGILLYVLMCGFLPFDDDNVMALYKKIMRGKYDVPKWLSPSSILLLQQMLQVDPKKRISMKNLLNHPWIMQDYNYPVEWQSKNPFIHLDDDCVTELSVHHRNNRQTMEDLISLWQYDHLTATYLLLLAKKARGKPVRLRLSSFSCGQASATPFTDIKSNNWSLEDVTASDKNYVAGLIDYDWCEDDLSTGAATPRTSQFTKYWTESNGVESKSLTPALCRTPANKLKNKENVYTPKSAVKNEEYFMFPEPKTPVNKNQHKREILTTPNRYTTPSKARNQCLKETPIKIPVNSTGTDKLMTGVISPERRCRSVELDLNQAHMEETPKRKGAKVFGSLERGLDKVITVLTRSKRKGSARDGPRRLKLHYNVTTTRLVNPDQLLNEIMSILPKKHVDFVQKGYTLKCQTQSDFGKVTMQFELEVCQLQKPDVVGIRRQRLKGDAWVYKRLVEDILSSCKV

| Compound | residual activity [1] [%] | inhibition [2] | residual activity [3] [%] | residual activity [4] [%] | residual activity [5] [%] | residual activity [6] [%] | residual activity [7] [%] | residual activity [8] [%] | residual activity [9] [%] | residual activity [10] [%] |
| --- | --- | --- | --- | --- | --- | --- | --- | --- | --- | --- |
| CC1=C(C(=O)Nc2cc3cn[nH]c3cc2F)C(c2ccc(C(F)(F)F)cc2)CC(=O)N1 (stereo not given) | 99 | inactive | 94 | 61 | 48 | 24 | 102 | 83 | 3 | 103 |
| Cc1cncc2cccc(S(=O)(=O)N3CCCNC[C@@H]3C)c12 | 99 | inactive | 102 | 69 | 76 | 72 | 44 | 70 | 3 | 109 |
| CCN(CC)CCNC(=O)c1c(C)[nH]c(/C=C2\C(=O)Nc3ccc(F)cc32)c1C |  | inactive |  |  | 41 |  | 5 | 17 | 67 |  |
| C[C@@H](N)[C@H]1CC[C@H](C(=O)Nc2ccncc2)CC1 |  | inactive |  |  |  |  |  |  |  |  |
| CCn1c(-c2nonc2N)nc2cnc(Oc3cccc(NC(=O)c4ccc(OCCN5CCOCC5)cc4)c3)cc21 [GSK-269962A] | 113 | inactive | 78 | 54 | 24 | 2 |  | 44 | 1 | 108 |
